Numbering of substitutions follows the chain as printed.
Assays:
[1] = molecular target: T1, IDH2‐R140Q (Homo sapiens, UniProt P48735, R140Q); test: Cell-based enzyme assay, lysates of U-87 MG/IDH2-R140Q cells; type: biochemical; settings: IC50, inhibition of IDH2-R140Q enzymatic activity
T1 sequence (P48735 40-452 R140Q): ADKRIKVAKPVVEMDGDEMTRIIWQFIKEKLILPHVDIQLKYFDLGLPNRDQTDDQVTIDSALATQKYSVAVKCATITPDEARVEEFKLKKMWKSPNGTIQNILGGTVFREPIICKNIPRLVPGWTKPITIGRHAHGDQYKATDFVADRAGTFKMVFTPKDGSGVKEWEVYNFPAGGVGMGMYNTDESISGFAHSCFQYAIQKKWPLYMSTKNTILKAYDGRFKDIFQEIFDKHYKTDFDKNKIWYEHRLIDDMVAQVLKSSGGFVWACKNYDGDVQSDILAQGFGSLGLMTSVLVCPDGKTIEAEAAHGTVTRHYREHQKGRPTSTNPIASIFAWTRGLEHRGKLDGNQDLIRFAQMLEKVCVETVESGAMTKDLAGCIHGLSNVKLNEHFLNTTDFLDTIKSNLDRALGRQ

[2] = molecular target: T2, IDH2‐R172K (Homo sapiens, UniProt P48735, R172K); test: Cell-based enzyme assay, lysates of U-87 MG/IDH2-R172K cells; type: biochemical
T2 sequence (P48735 40-452 R172K): T1 sequence (P48735 40-452 R140Q) with Q101R, R133K

[3] = molecular target: T3, IDH2‐WT (Homo sapiens, UniProt P48735); test: Cell-based enzyme assay, lysates of U-87 MG/IDH2-WT cells; type: biochemical
T3 sequence (P48735 40-452): T1 sequence (P48735 40-452 R140Q) with Q101R

[4] = molecular target: IDH1‐R132C (Homo sapiens, UniProt O75874, R132C); test: Cell-based enzyme assay, lysates of U-87 MG/IDH1-R132C cells; type: biochemical
[5] = molecular target: IDH1‐R132H (Homo sapiens, UniProt O75874, R132H); test: Cell-based enzyme assay, lysates of U-87 MG/IDH1-R132H cells; type: biochemical
[6] = molecular target: IDH1‐WT (Homo sapiens, UniProt O75874); test: Cell-based enzyme assay, lysates of U-87 MG/IDH1-WT cells; type: biochemical
[7] = test system: U‐87 MG/IDH2‐R140Q cells; test: Cell-based inhibition of 2-HG production; settings: Homo sapiens, 72 h, read-out: Inhibition of 2-HG production
[8] = test system: TF‐1/IDH2‐R140Q cells; test: Cell-based inhibition of 2-HG production; settings: Homo sapiens, 72 h, read-out: IC50, anti-2-HG activity
[9] = test system: TF‐1/IDH2‐R172K cells; test: Cell-based inhibition of 2-HG production; settings: Homo sapiens, 72 h, read-out: IC50, anti-2-HG activity
[10] = test system: TF‐1/IDH2‐R140Q cells; test: Erythroid differentiation under EPO, HBG mRNA by qRT-PCR; type: cell-based, human; settings: 7 d + 7 d EPO
In short: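 TF-1 cells carrying doxycycline-inducible IDH2-R140Q got test compound for 7 d in RPMI-1640, 10% FBS, 2 ng/mL hGM-CSF. GM-CSF was then replaced by EPO (2 IU/mL) for another 7 d with compound present. HBG mRNA was measured in cell pellets by SYBR qRT-PCR, with GAPDH primers also used. Means ± SD of triplicates.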

[11] = test system: TF‐1/IDH2‐R172K cells; test: Erythroid differentiation under EPO, HBG mRNA by qRT-PCR; type: cell-based, human; settings: 7 d + 7 d EPO
[12] = test system: TF‐1/IDH2‐R140Q cells; test: Cell proliferation assay; type: cell-based, human; settings: 7 d + 7 d without hGM-CSF
[13] = test system: TF‐1/IDH2‐R172K cells; test: Cell proliferation assay; type: cell-based, human; settings: 7 d + 7 d without hGM-CSF
[14] = molecular target: T1, IDH2‐R140Q; test: Cellular thermal shift assay in U-87 MG cells; type: binding; settings: 1 h treatment
[15] = molecular target: T2, IDH2‐R172K; test: Cellular thermal shift assay in U-87 MG cells; type: binding; settings: 1 h treatment
[16] = molecular target: T4, wild‐type IDH2 (Homo sapiens, UniProt P48735); test: Cellular thermal shift assay in U-87 MG cells; type: binding; settings: 1 h treatment
T4 sequence (P48735 40-452): T1 sequence (P48735 40-452 R140Q) with Q101R

[17] = molecular target: T5, IDH2‐R140Q‐Q316A (Homo sapiens, UniProt P48735, Q316A/R140Q); test: Cellular thermal shift assay in U-87 MG/IDH2-R140Q-Q316A cells; type: binding; settings: 1 h treatment
T5 sequence (P48735 40-452 R140Q/Q316A): T1 sequence (P48735 40-452 R140Q) with Q277A

Chain of IDH1‐WT (O75874 whole entry): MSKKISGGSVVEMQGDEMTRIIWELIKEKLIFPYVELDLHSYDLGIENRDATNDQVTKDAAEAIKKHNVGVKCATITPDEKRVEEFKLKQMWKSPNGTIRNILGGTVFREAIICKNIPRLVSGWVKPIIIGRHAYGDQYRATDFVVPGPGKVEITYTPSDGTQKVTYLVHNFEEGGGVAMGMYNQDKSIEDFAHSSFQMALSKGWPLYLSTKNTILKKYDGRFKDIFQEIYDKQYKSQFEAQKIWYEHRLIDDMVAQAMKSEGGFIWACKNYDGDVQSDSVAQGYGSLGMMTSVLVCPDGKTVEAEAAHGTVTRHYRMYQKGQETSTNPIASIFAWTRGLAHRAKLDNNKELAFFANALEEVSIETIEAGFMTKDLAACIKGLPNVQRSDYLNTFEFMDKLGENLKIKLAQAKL
Chain of IDH1‐R132H (O75874 whole entry R132H): as the sequence (O75874 whole entry) above, with R132H counted along it
Chain of IDH1‐R132C (O75874 whole entry R132C): as the sequence (O75874 whole entry) above, with R132C counted along it

## CC(C)(O)CNc1nc(Nc2ccnc(C(F)(F)F)c2)nc(-c2cccc(C(F)(F)F)n2)n1 [AG‐221, enasidenib]
[1]
  IC50: 229 ± 23.2 nM
[2]
  IC50: 625 ± 146 nM
[3]
  Inhibitory effect on IDH2-WT enzymatic activity: no apparent inhibitory effects
[4]
  Inhibitory effect on IDH1-R132C enzymatic activity: no apparent inhibitory effects
[5]
  Inhibitory effect on IDH1-R132H enzymatic activity: no apparent inhibitory effects
[6]
  Inhibitory effect on IDH1-WT enzymatic activity: no apparent inhibitory effects
[7]
  inhibition at 0.2 µM: 67.3%
[8]
  IC50: 24.7 ± 2.3 nM
[9]
  IC50: 732 ± 331 nM
[10]
  Effect on HBG levels (cell differentiation): increased HBG
[11]
  Effect on HBG levels (cell differentiation): increased HBG only in TF‐1/IDH2‐R140Q cells
[12]
  Effect on cell proliferation (MTT): did not significantly inhibit proliferation
[13]
  Effect on cell proliferation (MTT): did not significantly inhibit proliferation
[14]
  Thermal stabilization of IDH2-R140Q (CETSA): apparent thermal‐stabilization effect
[15]
  Thermal stabilization of IDH2-R172K (CETSA): weak thermal‐stabilization effect
[16]
  Thermal stabilization of wild-type IDH2 (CETSA): Neither TQ05310 nor AG‐221 stabilized
[17]
  Thermal stabilization in U-87 MG/IDH2-R140Q-Q316A cells (CETSA): lost

Source: article PMC6778631 (Cancer Science, 2019)
